Test results as given in ChEMBL document CHEMBL1134797, “Synthesis and structural studies of aza analogues of functionalized amino acids: new anticonvulsant agents” (2001).

Tests used:
Rattus norvegicus [1] = assay: Evaluated against Maximal electroshock seizure test in rat after po administration
Mus musculus [2] = assay: Evaluated against Maximal electroshock seizure test in mice after ip administration; type: functional
In short: (§1)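 Given intraperitoneally to mice. […] Seizure protection scored in the maximal electroshock test or against subcutaneous pentylenetetrazole (Metrazol). Neurologic toxicity scored on the rotorod.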

Mus musculus [3] = assay: Evaluated against neurological toxicity determined from the rotarod test in mice after ip administration; type: functional
In short: as §1

[4] = Protective index (TD50/ED50) value of the compound; type: functional
In short: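 Protective index taken as rotorod TD50 divided by maximal electroshock ED50, both in mg/kg and both from dose–effect data at the time of peak effect.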

Rattus norvegicus [5] = assay: Evaluated against neurological toxicity determined from the rotarod test in rat after po administration
Mus musculus [6] = assay: Tested against subcutaneous pentylenetetrazole (Metrazol) seizure test in mice after ip administration; type: functional
In short: as §1

For O=C1NC(=O)C(c2ccccc2)(c2ccccc2)N1 [PHENYTOIN], the ED50 (Rattus norvegicus [1]) was 23 mg/kg, the ED50 (Mus musculus [2]) was 6.5 mg/kg and the TD50 (Mus musculus [3]) was 43 mg/kg. For the same molecule, the PI [4] was 6.6.
With CC(=O)NN(C)C(=O)NCc1ccccc1 the ED50 (Rattus norvegicus [1]) was over 30 mg/kg, the ED50 (Mus musculus [2]) was 89 mg/kg and the TD50 (Mus musculus [3]) was over 500 mg/kg. It also gave a TD50 (Rattus norvegicus [5]) of over 30 mg/kg, an ED50 (Mus musculus [6]) of over 300 mg/kg and a PI [4] of over 5.6.
In the case of CCCC(CCC)C(=O)O [VALPROIC ACID], the ED50 (Rattus norvegicus [1]) is reported as 400 mg/kg, the ED50 (Mus musculus [2]) is reported as 290 mg/kg and the TD50 (Mus musculus [3]) is reported as 480 mg/kg. The PI [4] was 1.3.
In the case of CC(=O)NN(C(=O)NCc1ccccc1)c1ncccn1, the ED50 (Rattus norvegicus [1]) is reported as about 30 mg/kg, the ED50 (Mus musculus [2]) is reported as over 100 mg/kg and the TD50 (Mus musculus [3]) is reported as over 100 mg/kg. The TD50 (Rattus norvegicus [5]) was over 30 mg/kg and the ED50 (Mus musculus [6]) was over 300 mg/kg.
Molecule CC(=O)NNC(=O)NCc1ccccc1 has an ED50 (Rattus norvegicus [1]) of 95 mg/kg, an ED50 (Mus musculus [2]) of over 100 mg/kg and a TD50 (Mus musculus [3]) of over 160 mg/kg. It also gave a TD50 (Rattus norvegicus [5]) of over 160 mg/kg and an ED50 (Mus musculus [6]) of over 300 mg/kg.
Molecule CC(=O)NN(C(=O)NCc1ccccc1)c1ccccc1 has an ED50 (Rattus norvegicus [1]) of over 30 mg/kg, an ED50 (Mus musculus [2]) of over 30 mg/kg and a TD50 (Mus musculus [3]) of over 100 mg/kg. The TD50 (Rattus norvegicus [5]) was over 30 mg/kg and the ED50 (Mus musculus [6]) was over 300 mg/kg.
CC(=O)NN(C(=O)NCc1ccccc1)c1nccs1 showed an ED50 (Rattus norvegicus [1]) of 6.2 mg/kg, an ED50 (Mus musculus [2]) of 22 mg/kg and a TD50 (Mus musculus [3]) of 120 mg/kg. For the same molecule, the TD50 (Rattus norvegicus [5]) was over 250 mg/kg, the ED50 (Mus musculus [6]) was over 200 mg/kg and the PI [4] was 5.4.
CC(=O)NN(C(=O)NCc1ccccc1)c1ccccn1 showed an ED50 (Rattus norvegicus [1]) of under 30 mg/kg, an ED50 (Mus musculus [2]) of over 30 mg/kg and a TD50 (Mus musculus [3]) of over 100 mg/kg. For the same molecule, the TD50 (Rattus norvegicus [5]) was over 30 mg/kg and the ED50 (Mus musculus [6]) was over 100 mg/kg.
With CCC1(c2ccccc2)C(=O)NC(=O)NC1=O [PHENOBARBITAL] the ED50 (Mus musculus [2]) was 22 mg/kg, the TD50 (Mus musculus [3]) was 69 mg/kg and the PI [4] was 3.1.
